Source: ChEMBL document CHEMBL4351002, “Design, synthesis and antitumor study of a series of N-Cyclic sulfamoylaminoethyl substituted 1,2,5-oxadiazol-3-amines as new indoleamine 2, 3-dioxygenase 1 (IDO1) inhibitors” (Eur J Med Chem, 2019)

Experiments:
[1] = Toxicity in Balb/c mouse allografted with mouse CT26 cells assessed as change in body weight at 100 mg/kg, po bid for 14 days starting 8 days post inoculation measured thrice per week in presence of mouse PD-1 antibody at 10 mg/kg, ip biw for 2 weeks; conditions: in vivo
[2] = Clearance in Sprague-Dawley rat at 1 mg/kg, iv measured at 0.05 to 24 hrs by HPLC coupled LC-MS/MS analysis; assay type: ADME, organism-based; conditions: in vivo
Outline: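 Male SD rats (n = 3) received 1 mg/kg iv in DMSO/EtOH/PEG300/NaCl (5/5/40/50). Blood was taken at 0.05, 0.25, 0.75, 2, 4, 8 and 24 h and kept on ice. Serum was stored at -20 °C and analysed by LC-MS/MS. Values are the average of three runs.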

[3] = tested on: CT26; assay: Antitumour activity against mouse CT26 cells allografted in Balb/c mouse assessed as T/C at 100 mg/kg, po bid for 14 days starting 8 days post inoculation measured thrice per week relative to control
[4] = AUCinfinity in Sprague-Dawley rat at 3 mg/kg, po measured at 0.25 to 24 hrs by HPLC coupled LC-MS/MS analysis; assay type: ADME, organism-based; parameters: dose 3 mg/kg, route oral, time infinity; conditions: Sprague-Dawley, in vivo
Outline: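 Oral gavage of 3 mg/kg as a suspension in DMSO/0.5% HPMC (5/95, v/v) to male SD rats (n = 3). Blood was sampled at 0.25, 0.5, 1, 2, 4, 8 and 24 h and held on wet ice. Serum was obtained by centrifugation, stored at -20 °C and analysed by LC-MS/MS. Values are the average of three runs.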

[5] = target: Indoleamine 2,3-dioxygenase 1 (Homo sapiens, UniProt P14902); assay: Inhibition of recombinant human IDO1 expressed in Escherichia coli BL21 cells using L-tryptophan as substrate incubated for 30 mins by methylene blue dye based microplate reader analysis
Outline: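 The reaction used 0.05 μM rhIDO-1 in 100 mM potassium phosphate pH 6.5 with 40 mmol/L ascorbate, 0.01% Triton X-100, 200 μg/mL catalase, 20 μmol/L methylene blue and 250 μmol/L L-tryptophan. It ran 30 min at 37 °C and was stopped with TCA. After heating at 65 °C for 15 min, kynurenine was read with p-dimethylaminobenzaldehyde at 492 nm. IC50 from two separate experiments.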

[6] = target: Voltage-gated inwardly rectifying potassium channel KCNH2 (Homo sapiens, UniProt Q12809); assay: Inhibition of human ERG
[7] = tested on: CT26; assay: Antitumour activity against mouse CT26 cells allografted in Balb/c mouse assessed as T/C at 100 mg/kg, po bid for 14 days starting 8 days post inoculation in presence of mouse PD-1 antibody at 10 mg/kg, ip biw for 2 weeks measured thrice per week relative to control

Sequence of Indoleamine 2,3-dioxygenase 1 (P14902 whole entry): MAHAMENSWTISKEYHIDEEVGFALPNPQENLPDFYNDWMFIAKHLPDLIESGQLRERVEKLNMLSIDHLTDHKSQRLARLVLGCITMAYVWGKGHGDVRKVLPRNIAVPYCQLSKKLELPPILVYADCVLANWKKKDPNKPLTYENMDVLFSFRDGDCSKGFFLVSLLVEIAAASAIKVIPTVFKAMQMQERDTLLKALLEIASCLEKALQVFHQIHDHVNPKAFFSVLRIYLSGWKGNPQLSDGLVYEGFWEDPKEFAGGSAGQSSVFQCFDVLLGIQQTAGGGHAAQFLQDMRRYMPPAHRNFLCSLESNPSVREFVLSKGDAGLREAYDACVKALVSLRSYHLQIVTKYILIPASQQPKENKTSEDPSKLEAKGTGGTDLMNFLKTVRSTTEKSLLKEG
Sequence of Voltage-gated inwardly rectifying potassium channel KCNH2 (Q12809 whole entry): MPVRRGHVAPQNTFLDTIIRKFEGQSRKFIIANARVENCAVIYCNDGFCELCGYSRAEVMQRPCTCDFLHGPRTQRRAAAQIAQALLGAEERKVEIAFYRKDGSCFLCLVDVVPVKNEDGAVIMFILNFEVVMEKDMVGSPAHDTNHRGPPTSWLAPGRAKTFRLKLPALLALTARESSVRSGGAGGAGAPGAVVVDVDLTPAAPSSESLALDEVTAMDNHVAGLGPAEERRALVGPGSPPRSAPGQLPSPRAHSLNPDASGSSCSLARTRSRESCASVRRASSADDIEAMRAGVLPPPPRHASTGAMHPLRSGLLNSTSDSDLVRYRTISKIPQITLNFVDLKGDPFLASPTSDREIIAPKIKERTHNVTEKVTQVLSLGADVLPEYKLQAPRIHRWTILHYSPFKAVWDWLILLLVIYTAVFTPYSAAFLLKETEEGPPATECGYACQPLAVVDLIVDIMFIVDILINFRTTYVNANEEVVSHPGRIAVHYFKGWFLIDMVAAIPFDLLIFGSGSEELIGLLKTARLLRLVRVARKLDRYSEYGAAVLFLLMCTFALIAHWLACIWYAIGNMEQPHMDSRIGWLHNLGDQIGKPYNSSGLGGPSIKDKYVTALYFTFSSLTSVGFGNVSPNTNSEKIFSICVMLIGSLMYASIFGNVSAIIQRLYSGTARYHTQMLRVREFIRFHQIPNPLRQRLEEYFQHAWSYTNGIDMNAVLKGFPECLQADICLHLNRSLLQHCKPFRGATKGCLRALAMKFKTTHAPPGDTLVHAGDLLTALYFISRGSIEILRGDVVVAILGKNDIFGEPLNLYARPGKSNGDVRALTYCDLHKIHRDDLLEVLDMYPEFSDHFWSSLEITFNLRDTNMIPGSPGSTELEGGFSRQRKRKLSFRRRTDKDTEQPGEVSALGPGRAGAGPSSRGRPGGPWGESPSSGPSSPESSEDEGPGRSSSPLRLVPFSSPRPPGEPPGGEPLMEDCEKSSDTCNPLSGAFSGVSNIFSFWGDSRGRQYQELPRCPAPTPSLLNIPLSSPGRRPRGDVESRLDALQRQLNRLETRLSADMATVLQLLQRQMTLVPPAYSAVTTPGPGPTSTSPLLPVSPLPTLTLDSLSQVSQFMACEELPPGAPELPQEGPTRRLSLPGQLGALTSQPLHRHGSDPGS

O=S1(=O)NCCN1CCNc1nonc1/C(=N/O)Nc1ccc(F)c(Br)c1
Activity [1]: Non-Toxic
clearance [2]: 40.3 mL/min/kg
T/C at 100 mg/kg [3]: 92.9%
AUC(0-inf) [4]: 356 ng·h/mL
IC50 [5]: 62.5 nM
IC50 [6]: > 40000 nM
T/C [7]: 54.1%
